{"source": "ChEMBL document CHEMBL1146986", "about": "“Synthesis and SAR studies of very potent imidazopyridine antiprotozoal agents” (Bioorg Med Chem Lett, 2006)", "note": "The source made the active and inactive calls. No cut-off for these calls is given here."}
{"system": "Salmonella typhimurium", "assay": "[…] against Salmonella Typhimurium TA98 at 3000 ug/plate by Ames microbial mutagenesis assay", "format": "functional, organism-based", "settings": "Salmonella enterica subsp. enterica serovar Typhimurium", "in_short": "(§1)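 Plate-incorporation reverse mutation test: about 10^8 bacterial cells in molten top agar are mixed with test article in DMSO and cofactor plus S9 fraction (50 µL/plate) from induced male Sprague–Dawley rats. Plated in triplicate and incubated 37 °C for 48 h. Revertant colonies are counted automatically, as mean ± standard deviation (n = 3). A twofold or greater increase over solvent control counts as positive.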"}
{"smiles": "CN1CCC(c2ccn3c(-c4ccnc(N)n4)c(-c4ccc(F)cc4)nc3c2)CC1", "Activity": "Active"}
{"smiles": "CN(C)Cc1ccn2c(-c3ccnc(N)n3)c(-c3ccc(F)cc3)nc2c1", "Activity": "Active"}
{"system": "Eimeria acervulina", "assay": "Antiparasitic activity against Eimeria acervulina in chicken at 12.5 ppm in feed assessed as percent reduction in oocyst", "format": "functional", "set-up": "scale not given: the % may be the effect or the level left", "settings": "not given", "in_short": "(§2)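 Infected chickens given compound orally in feed (ppm), seven-day in vivo efficacy model; activity quantified from oocyst shedding and graded as percent oocyst reduction versus infection.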"}
{"smiles": "CCCNc1nccc(-c2c(-c3ccc(F)cc3)nc3cc(CN(C)C)ccn23)n1", "Activity": ">=80%"}
{"smiles": "CN1CCC(c2ccn3c(-c4ccnc(N)n4)c(-c4ccc(F)cc4)nc3c2)CC1", "Activity": "50%"}
{"smiles": "CN(C)Cc1ccn2c(-c3ccnc(N)n3)c(-c3ccc(F)cc3)nc2c1", "Activity": ">=80%"}
{"smiles": "CN(C)Cc1ccn2c(-c3ccnc(NCC(C)(C)C)n3)c(-c3ccc(F)cc3)nc2c1", "Activity": ">=80%"}
{"system": "Eimeria tenella", "assay": "Antiparasitic activity against Eimeria tenella in chicken at 25 ppm in feed assessed as percent reduction in oocyst", "format": "functional", "set-up": "scale not given: the % may be the effect or the level left", "settings": "not given", "in_short": "as §2"}
{"smiles": "CNCc1ccn2c(-c3ccnc(N)n3)c(-c3ccc(F)cc3)nc2c1", "Activity": "<50%"}
{"smiles": "CN(C)Cc1ccn2c(-c3ccnc(NCc4ccccc4)n3)c(-c3ccc(F)cc3)nc2c1", "Activity": ">=80%"}
{"smiles": "CN(C)Cc1ccn2c(-c3ccnc(N(C)C)n3)c(-c3ccc(F)cc3)nc2c1", "Activity": "<50%"}
{"smiles": "Nc1nccc(-c2c(-c3ccc(F)cc3)nc3cc(C4CCNCC4)ccn23)n1", "Activity": "<50%"}
{"smiles": "N#Cc1ccn2c(-c3ccnc(N)n3)c(-c3ccc(F)cc3)nc2c1", "Activity": "<50%"}
{"smiles": "CNc1nccc(-c2c(-c3ccc(F)cc3)nc3cc(CN(C)C)ccn23)n1", "Activity": ">=80%"}
{"smiles": "NCc1ccn2c(-c3ccnc(N)n3)c(-c3ccc(F)cc3)nc2c1", "Activity": "<50%"}
{"smiles": "CN(C)Cc1ccn2c(-c3ccncn3)c(-c3ccc(F)cc3)nc2c1", "Activity": "<50%"}
{"smiles": "COc1nccc(-c2c(-c3ccc(F)cc3)nc3cc(CN(C)C)ccn23)n1", "Activity": "<50%"}
{"smiles": "Nc1nccc(-c2c(-c3ccc(F)cc3)nc3cc(Cl)ccn23)n1", "Activity": "<50%"}
{"smiles": "Nc1nccc(-c2c(-c3ccc(F)cc3)nc3cc(CO)ccn23)n1", "Activity": "<50%"}
{"target": "cGMP-dependent protein kinase (Eimeria tenella, UniProt Q8MMZ8)", "sequence (Q8MMZ8 whole entry)": "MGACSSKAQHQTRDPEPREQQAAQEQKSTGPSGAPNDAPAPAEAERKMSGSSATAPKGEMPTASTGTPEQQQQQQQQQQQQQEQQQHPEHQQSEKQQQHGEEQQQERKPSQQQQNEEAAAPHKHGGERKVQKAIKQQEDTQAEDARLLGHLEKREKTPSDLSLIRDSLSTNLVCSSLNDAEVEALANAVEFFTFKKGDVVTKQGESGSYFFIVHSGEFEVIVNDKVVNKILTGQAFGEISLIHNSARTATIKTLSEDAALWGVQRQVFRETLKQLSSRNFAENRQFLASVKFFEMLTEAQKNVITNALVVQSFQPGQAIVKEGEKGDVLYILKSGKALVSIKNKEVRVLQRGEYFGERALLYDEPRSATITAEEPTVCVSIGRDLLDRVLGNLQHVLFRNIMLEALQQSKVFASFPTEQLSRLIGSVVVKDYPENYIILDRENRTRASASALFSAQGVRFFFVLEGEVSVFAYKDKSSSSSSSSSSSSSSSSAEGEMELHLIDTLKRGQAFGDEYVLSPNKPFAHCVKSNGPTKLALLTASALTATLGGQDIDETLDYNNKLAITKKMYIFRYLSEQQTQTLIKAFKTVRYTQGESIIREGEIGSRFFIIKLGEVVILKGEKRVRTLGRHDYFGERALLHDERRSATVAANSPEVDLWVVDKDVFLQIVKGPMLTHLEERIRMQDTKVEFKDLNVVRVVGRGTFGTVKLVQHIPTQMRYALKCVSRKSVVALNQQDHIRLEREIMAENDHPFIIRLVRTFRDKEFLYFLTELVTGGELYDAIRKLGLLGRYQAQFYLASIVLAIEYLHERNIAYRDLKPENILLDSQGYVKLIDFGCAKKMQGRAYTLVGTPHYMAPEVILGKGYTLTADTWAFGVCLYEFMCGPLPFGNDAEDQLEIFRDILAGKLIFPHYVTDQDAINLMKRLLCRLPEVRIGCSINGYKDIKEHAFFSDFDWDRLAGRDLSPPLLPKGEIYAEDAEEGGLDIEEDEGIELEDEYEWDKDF", "assay": "Inhibitory activity against PKG", "settings": "not given", "units": {"IC50": "pM"}}
{"smiles": "CCCNc1nccc(-c2c(-c3ccc(F)cc3)nc3cc(CN(C)C)ccn23)n1", "IC50": 130}
{"smiles": "CN1CCC(c2ccn3c(-c4ccnc(N)n4)c(-c4ccc(F)cc4)nc3c2)CC1", "IC50": 40}
{"smiles": "CN(C)Cc1ccn2c(-c3ccnc(N)n3)c(-c3ccc(F)cc3)nc2c1", "IC50": 110}
{"smiles": "CNCc1ccn2c(-c3ccnc(N)n3)c(-c3ccc(F)cc3)nc2c1", "IC50": 150}
{"smiles": "CN(C)Cc1ccn2c(-c3ccnc(NCc4ccccc4)n3)c(-c3ccc(F)cc3)nc2c1", "IC50": 81}
{"smiles": "CN(C)Cc1ccn2c(-c3ccnc(N(C)C)n3)c(-c3ccc(F)cc3)nc2c1", "IC50": 2500}
{"smiles": "Nc1nccc(-c2c(-c3ccc(F)cc3)nc3cc(C4CCNCC4)ccn23)n1", "IC50": 50}
{"smiles": "N#Cc1ccn2c(-c3ccnc(N)n3)c(-c3ccc(F)cc3)nc2c1", "IC50": 11300}
{"smiles": "CN(C)Cc1ccn2c(-c3ccnc(NCC(C)(C)C)n3)c(-c3ccc(F)cc3)nc2c1", "IC50": 150}
{"smiles": "CNc1nccc(-c2c(-c3ccc(F)cc3)nc3cc(CN(C)C)ccn23)n1", "IC50": 170}
{"smiles": "NCc1ccn2c(-c3ccnc(N)n3)c(-c3ccc(F)cc3)nc2c1", "IC50": 180}
{"smiles": "CN(C)Cc1ccn2c(-c3ccncn3)c(-c3ccc(F)cc3)nc2c1", "IC50": 1900}
{"smiles": "COc1nccc(-c2c(-c3ccc(F)cc3)nc3cc(CN(C)C)ccn23)n1", "IC50": 2600}
{"smiles": "Nc1nccc(-c2c(-c3ccc(F)cc3)nc3cc(Cl)ccn23)n1", "IC50": 2700}
{"smiles": "Nc1nccc(-c2c(-c3ccc(F)cc3)nc3cc(CO)ccn23)n1", "IC50": 2700}
{"system": "Salmonella typhimurium", "assay": "[…] against Salmonella Typhimurium TA100 at 3000 ug/plate by Ames microbial mutagenesis assay", "format": "functional, organism-based", "settings": "Salmonella enterica subsp. enterica serovar Typhimurium", "in_short": "as §1"}
{"smiles": "CN1CCC(c2ccn3c(-c4ccnc(N)n4)c(-c4ccc(F)cc4)nc3c2)CC1", "Activity": "Active"}
{"smiles": "CN(C)Cc1ccn2c(-c3ccnc(N)n3)c(-c3ccc(F)cc3)nc2c1", "Activity": "Active"}
{"system": "Eimeria tenella", "assay": "Antiparasitic activity against Eimeria tenella in chicken at 6.25 ppm in feed assessed as percent reduction in oocyst", "format": "functional", "set-up": "scale not given: the % may be the effect or the level left", "settings": "not given", "in_short": "(§3)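 Seven-day in vivo anticoccidial model in chickens infected with E. tenella and E. acervulina. Compound is given orally in feed (ppm). Oocyst shedding from infected birds is quantified, and activity is graded by percent oocyst reduction.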"}
{"smiles": "CN1CCC(c2ccn3c(-c4ccnc(N)n4)c(-c4ccc(F)cc4)nc3c2)CC1", "Activity": ">=80%"}
{"smiles": "CN(C)Cc1ccn2c(-c3ccnc(N)n3)c(-c3ccc(F)cc3)nc2c1", "Activity": "50%"}
{"system": "Salmonella typhimurium", "assay": "[…] against Salmonella Typhimurium TA100 at 6000 ug/plate by Ames microbial mutagenesis assay", "format": "functional, organism-based", "settings": "Salmonella enterica subsp. enterica serovar Typhimurium", "in_short": "as §1"}
{"smiles": "CN1CCC(c2ccn3c(-c4ccnc(N)n4)c(-c4ccc(F)cc4)nc3c2)CC1", "Activity": "Active"}
{"smiles": "CN(C)Cc1ccn2c(-c3ccnc(N)n3)c(-c3ccc(F)cc3)nc2c1", "Activity": "Active"}
{"system": "Eimeria acervulina", "assay": "Antiparasitic activity against Eimeria acervulina in chicken at 6.25 ppm in feed assessed as percent reduction in oocyst", "format": "functional", "set-up": "scale not given: the % may be the effect or the level left", "settings": "not given", "in_short": "as §3"}
{"smiles": "CN1CCC(c2ccn3c(-c4ccnc(N)n4)c(-c4ccc(F)cc4)nc3c2)CC1", "Activity": ">=80%"}
{"smiles": "CN(C)Cc1ccn2c(-c3ccnc(N)n3)c(-c3ccc(F)cc3)nc2c1", "Activity": "50%"}
{"system": "Eimeria tenella", "assay": "Antiparasitic activity against Eimeria tenella in chicken at 12.5 ppm in feed assessed as percent reduction in oocyst", "format": "functional", "set-up": "scale not given: the % may be the effect or the level left", "settings": "not given", "in_short": "as §2"}
{"smiles": "CCCNc1nccc(-c2c(-c3ccc(F)cc3)nc3cc(CN(C)C)ccn23)n1", "Activity": ">=80%"}
{"smiles": "CN(C)Cc1ccn2c(-c3ccnc(N)n3)c(-c3ccc(F)cc3)nc2c1", "Activity": ">=80%"}
{"smiles": "CN(C)Cc1ccn2c(-c3ccnc(NCC(C)(C)C)n3)c(-c3ccc(F)cc3)nc2c1", "Activity": ">=80%"}
{"system": "Eimeria acervulina", "assay": "Antiparasitic activity against Eimeria acervulina in chicken at 25 ppm in feed assessed as percent reduction in oocyst", "format": "functional", "set-up": "scale not given: the % may be the effect or the level left", "settings": "not given", "in_short": "as §2"}
{"smiles": "CNCc1ccn2c(-c3ccnc(N)n3)c(-c3ccc(F)cc3)nc2c1", "Activity": "<50%"}
{"smiles": "CN(C)Cc1ccn2c(-c3ccnc(NCc4ccccc4)n3)c(-c3ccc(F)cc3)nc2c1", "Activity": ">=80%"}
{"smiles": "CN(C)Cc1ccn2c(-c3ccnc(N(C)C)n3)c(-c3ccc(F)cc3)nc2c1", "Activity": "<50%"}
{"smiles": "Nc1nccc(-c2c(-c3ccc(F)cc3)nc3cc(C4CCNCC4)ccn23)n1", "Activity": "<50%"}
{"smiles": "N#Cc1ccn2c(-c3ccnc(N)n3)c(-c3ccc(F)cc3)nc2c1", "Activity": "<50%"}
{"smiles": "CNc1nccc(-c2c(-c3ccc(F)cc3)nc3cc(CN(C)C)ccn23)n1", "Activity": ">=80%"}
{"smiles": "NCc1ccn2c(-c3ccnc(N)n3)c(-c3ccc(F)cc3)nc2c1", "Activity": "<50%"}
{"smiles": "CN(C)Cc1ccn2c(-c3ccncn3)c(-c3ccc(F)cc3)nc2c1", "Activity": "<50%"}
{"smiles": "COc1nccc(-c2c(-c3ccc(F)cc3)nc3cc(CN(C)C)ccn23)n1", "Activity": "<50%"}
{"smiles": "Nc1nccc(-c2c(-c3ccc(F)cc3)nc3cc(Cl)ccn23)n1", "Activity": "<50%"}
{"smiles": "Nc1nccc(-c2c(-c3ccc(F)cc3)nc3cc(CO)ccn23)n1", "Activity": "<50%"}
{"system": "Salmonella typhimurium", "assay": "[…] against Salmonella Typhimurium TA98 at 6000 ug/plate by Ames microbial mutagenesis assay", "format": "functional, organism-based", "settings": "Salmonella enterica subsp. enterica serovar Typhimurium", "in_short": "as §1"}
{"smiles": "CN1CCC(c2ccn3c(-c4ccnc(N)n4)c(-c4ccc(F)cc4)nc3c2)CC1", "Activity": "Active"}
{"smiles": "CN(C)Cc1ccn2c(-c3ccnc(N)n3)c(-c3ccc(F)cc3)nc2c1", "Activity": "Active"}
